# Measurements from ChEMBL document CHEMBL1125834, “Synthesis and antirhinovirus activity of 8-substituted analogues of 6-(dimethylamino)-9-(4-methylbenzyl)-2-(trifluoromethyl)-9H-purine” (J Med Chem, 1991).
# pIC50: −log10 of the molar value.
# System: rhinovirus A1B
# Experiment: (§1) Compound was tested for its inhibitory concentration against rhinovirus 1B through plaque-inhibition assay at 50 ug/disk using monolayers of M-HeLa cells
# Assay type: functional, organism-based, rhinovirus type 1b
# Settings: Rhinovirus A
# Outline: (§2)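 The 50% inhibitory concentration against rhinovirus serotype 1B was measured in M-HeLa cells, with plaque-reduction run as described previously. 4',6-Dichloroflavan was run alongside as the reference.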
row,pIC50,Structure (SMILES)
1,7.52,Cc1ccc(Cn2cnc3c(N(C)C)nc(C(F)(F)F)nc32)cc1
2,4.82,Cc1ccc(Cn2c(=O)n(C)c3c(N(C)C)nc(C(F)(F)F)nc32)cc1
3,5.85,Cc1ccc(Cn2c(Br)nc3c(N(C)C)nc(C(F)(F)F)nc32)cc1
4,4.70,Cc1ccc(Cn2c(S)nc3c(N(C)C)nc(C(F)(F)F)nc32)cc1
5,5.07,Cc1ccc(Cn2c(NCCO)nc3c(N(C)C)nc(C(F)(F)F)nc32)cc1
6,6.44,Cc1ccc(Cn2c(N)nc3c(N(C)C)nc(C(F)(F)F)nc32)cc1
7,5.54,CNc1nc2c(N(C)C)nc(C(F)(F)F)nc2n1Cc1ccc(C)cc1

# System: rhinovirus A1B
# Experiment: Compound at 40 uM was tested for its percentage inhibitory concentration against rhinovirus 1B through plaque-inhibition assay at 50 ug/disk using monolayers of M-HeLa cells
# Assay type: functional, rhinovirus type 1b
# Settings: not given
row,Structure (SMILES),Inhibition [%]
1,Cc1ccc(Cn2c(NCc3ccccc3)nc3c(N(C)C)nc(C(F)(F)F)nc32)cc1,20
2,Cc1ccc(Cn2c(S(C)(=O)=O)nc3c(N(C)C)nc(C(F)(F)F)nc32)cc1,37
3,CC(=O)Nc1nc2c(N(C)C)nc(C(F)(F)F)nc2n1Cc1ccc(C)cc1,22
4,Cc1ccc(Cn2c([S+](C)[O-])nc3c(N(C)C)nc(C(F)(F)F)nc32)cc1 (stereo not given),27
5,Cc1ccc(Cn2c(O)nc3c(N(C)C)nc(C(F)(F)F)nc32)cc1,25

# System: rhinovirus A1B
# Experiment: Compound at 8 uM was tested for its percentage inhibitory concentration against rhinovirus 1B through plaque-inhibition assay at 50 ug/disk using monolayers of M-HeLa cells
# Assay type: functional, rhinovirus type 1b
# Settings: not given
row,Structure (SMILES),Inhibition [%]
1,Cc1ccc(Cn2c(N(C)C)nc3c(N(C)C)nc(C(F)(F)F)nc32)cc1,40

# System: rhinovirus A1B
# Experiment: as §1
# Assay type: functional, rhinovirus type 1b
# Settings: Rhinovirus A
# Outline: as §2
row,Structure (SMILES),inhibition at 50 µg/disc [%]
1,CSc1nc2c(N(C)C)nc(C(F)(F)F)nc2n1Cc1ccc(C)cc1,15

# System: rhinovirus A1B
# Experiment: Compound was tested for its percentage inhibitory concentration through plaque-inhibition assay at 50 microg per disk using monolayers of M-HeLa cells.
# Assay type: functional, rhinovirus type 1b
# Settings: Rhinovirus A
row,Structure (SMILES),inhibition at 50 µg/disc [%]
1,Cc1ccc(Cn2c(SCc3ccccc3)nc3c(N(C)C)nc(C(F)(F)F)nc32)cc1,25
